Test results as given in ChEMBL document CHEMBL5303300, “EUbOPEN Chemogenomics Library - Multiplex” (2023).
Several values for one entry are separate records, joined by “and”; a condition that tells them apart may be missing. Identical values can stand only once.

Tested on: Fibroblast
Experiment: Multiplex assay against human fibroblast
Type: toxicity, cell-based
Details: number of replicates 2
Method in brief: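 Per cents of healthy-nucleus cells form the tubulin, mitochondrial-mass and membrane-permeability phenotype values. Live cells were stained at seeding with Hoechst33342, BioTracker Green Microtubule Cytoskeleton Dye, MitoTracker Red and Annexin V Alexa Fluor 680. After compound addition they were imaged on a CQ1 microscope at 37°C and 5% CO2, and CellPathfinder machine-learning gating split them into Hoechst high-intensity objects or normal cells, normal cells into healthy, pyknosed or fragmented nuclei, and pyknosed cells into mitotic or apoptotic.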

[1] = 12 h, 1 µM, compound concentration 1 uM
[2] = 12 h, 10 µM, compound concentration 10 uM
[3] = 24 h, 1 µM, compound concentration 1 uM
[4] = 24 h, 10 µM, compound concentration 10 uM
[5] = 48 h, 1 µM, compound concentration 1 uM
[6] = 48 h, 10 µM, compound concentration 10 uM

CC(C)(C)c1cnc(CSc2cnc(NC(=O)C3CCNCC3)s2)o1 [BMS-387032]
Population Apoptotic (%) [1]: 56% and 46% | Population Fragmented Nuclei (%) [1]: 8% and 6% | Population Healthy Nuclei (%) [1]: 60% and 72% | Population Hoechst High Intensity Objects (%) [1]: 0% | Population Membrane Permeable-Phenotype (%) [1]: 6% and 7% | Population Mitochondria Different-Phenotype (%) [1]: 0% and 2% | Population Mitotic Cells (%) [1]: 43% and 53% | Population Normal (%) [1]: 100% | Population Pyknosed Nuclei (%) [1]: 31% and 21% | Population Tubulin-Different-Phenotype (%) [1]: 15% and 16% | Total Cell Count [1]: 96 and 204 | Population Apoptotic (%) [2]: 46% and 38% | Population Fragmented Nuclei (%) [2]: 7% and 9% | Population Healthy Nuclei (%) [2]: 58% and 67% | Population Hoechst High Intensity Objects (%) [2]: 0% | Population Membrane Permeable-Phenotype (%) [2]: 3% and 6% | Population Mitochondria Different-Phenotype (%) [2]: 4% and 8% | Population Mitotic Cells (%) [2]: 53% and 61% | Population Normal (%) [2]: 100% | Population Pyknosed Nuclei (%) [2]: 33% and 23% | Population Tubulin-Different-Phenotype (%) [2]: 37% and 43% | Total Cell Count [2]: 141 and 213 | Population Apoptotic (%) [3]: 64% and 54% | Population Fragmented Nuclei (%) [3]: 12% and 10% | Population Healthy Nuclei (%) [3]: 61% and 63% | Population Hoechst High Intensity Objects (%) [3]: 0% | Population Membrane Permeable-Phenotype (%) [3]: 7% and 9% | Population Mitochondria Different-Phenotype (%) [3]: 0% and 1% | Population Mitotic Cells (%) [3]: 35% and 45% | Population Normal (%) [3]: 100% | Population Pyknosed Nuclei (%) [3]: 26% | Population Tubulin-Different-Phenotype (%) [3]: 21% and 18% | Total Cell Count [3]: 106 and 208 | Population Apoptotic (%) [4]: 52% and 71% | Population Fragmented Nuclei (%) [4]: 12% and 11% | Population Healthy Nuclei (%) [4]: 49% and 62% | Population Hoechst High Intensity Objects (%) [4]: 0% | Population Membrane Permeable-Phenotype (%) [4]: 6% and 7% | Population Mitochondria Different-Phenotype (%) [4]: 10% and 12% | Population Mitotic Cells (%) [4]: 47% and 28% | Population Normal (%) [4]: 100% | Population Pyknosed Nuclei (%) [4]: 37% and 26% | Population Tubulin-Different-Phenotype (%) [4]: 41% and 40% | Total Cell Count [4]: 147 and 198 | Population Apoptotic (%) [5]: 74% and 73% | Population Fragmented Nuclei (%) [5]: 12% and 14% | Population Healthy Nuclei (%) [5]: 49% and 52% | Population Hoechst High Intensity Objects (%) [5]: 0% | Population Membrane Permeable-Phenotype (%) [5]: 23% and 15% | Population Mitochondria Different-Phenotype (%) [5]: 2% and 0% | Population Mitotic Cells (%) [5]: 25% and 26% | Population Normal (%) [5]: 100% | Population Pyknosed Nuclei (%) [5]: 38% and 33% | Population Tubulin-Different-Phenotype (%) [5]: 33% and 30% | Total Cell Count [5]: 183 and 115 | Population Apoptotic (%) [6]: 64% and 73% | Population Fragmented Nuclei (%) [6]: 14% and 11% | Population Healthy Nuclei (%) [6]: 43% and 38% | Population Hoechst High Intensity Objects (%) [6]: 0% | Population Membrane Permeable-Phenotype (%) [6]: 10% and 22% | Population Mitochondria Different-Phenotype (%) [6]: 8% and 16% | Population Mitotic Cells (%) [6]: 35% and 26% | Population Normal (%) [6]: 100% | Population Pyknosed Nuclei (%) [6]: 41% and 49% | Population Tubulin-Different-Phenotype (%) [6]: 44% and 58% | Total Cell Count [6]: 194 and 137

CS(=O)(=O)c1ccc(C(=O)Nc2cc(F)cc(COc3cc(F)c(Br)cc3CN3CC[C@H](O)C3)c2)c(Cl)c1.O=CO
Population Apoptotic (%) [1]: 46% and 47% | Population Fragmented Nuclei (%) [1]: 17% | Population Healthy Nuclei (%) [1]: 64% and 60% | Population Hoechst High Intensity Objects (%) [1]: 0% | Population Normal (%) [1]: 99% | Population Pyknosed Nuclei (%) [1]: 18% and 26% | Total Cell Count [1]: 269 and 200 | Population Apoptotic (%) [2]: 67% and 54% | Population Fragmented Nuclei (%) [2]: 20% and 17% | Population Hoechst High Intensity Objects (%) [2]: 0% | Population Normal (%) [2]: 100% | Population Pyknosed Nuclei (%) [2]: 49% and 35% | Total Cell Count [2]: 234 | Population Apoptotic (%) [3]: 56% and 57% | Population Fragmented Nuclei (%) [3]: 20% and 17% | Population Healthy Nuclei (%) [3]: 65% and 63% | Population Hoechst High Intensity Objects (%) [3]: 0% | Population Normal (%) [3]: 100% | Population Pyknosed Nuclei (%) [3]: 19% | Total Cell Count [3]: 284 and 204 | Population Apoptotic (%) [4]: 88% and 75% | Population Fragmented Nuclei (%) [4]: 11% | Population Healthy Nuclei (%) [4]: 42% and 51% | Population Hoechst High Intensity Objects (%) [4]: 0% | Population Normal (%) [4]: 99% and 100% | Population Pyknosed Nuclei (%) [4]: 44% and 36% | Total Cell Count [4]: 134 and 230 | Population Apoptotic (%) [5]: 74% and 71% | Population Fragmented Nuclei (%) [5]: 25% | Population Healthy Nuclei (%) [5]: 66% and 65% | Population Hoechst High Intensity Objects (%) [5]: 0% | Population Normal (%) [5]: 100% | Population Pyknosed Nuclei (%) [5]: 8% | Total Cell Count [5]: 319 and 223 | Population Apoptotic (%) [6]: 93% and 90% | Population Fragmented Nuclei (%) [6]: 18% and 10% | Population Healthy Nuclei (%) [6]: 22% and 39% | Population Hoechst High Intensity Objects (%) [6]: 0% | Population Normal (%) [6]: 100% and 98% | Population Pyknosed Nuclei (%) [6]: 58% and 50% | Total Cell Count [6]: 102 and 177

CS(=O)(=O)c1ccc(C(=O)Nc2cccc(COc3cc(F)c(Br)cc3CN3CC[C@H](O)C3)c2)c(Cl)c1.O=CO
Population Apoptotic (%) [1]: 46% and 35% | Population Healthy Nuclei (%) [1]: 48% and 72% | Population Mitotic Cells (%) [1]: 53% and 64% | Population Pyknosed Nuclei (%) [1]: 41% and 16% | Total Cell Count [1]: 114 and 171 | Population Apoptotic (%) [2]: 51% and 40% | Population Healthy Nuclei (%) [2]: 48% and 51% | Population Mitotic Cells (%) [2]: 48% and 59% | Population Pyknosed Nuclei (%) [2]: 33% and 23% | Total Cell Count [2]: 211 and 262 | Population Apoptotic (%) [3]: 55% and 57% | Population Healthy Nuclei (%) [3]: 50% | Population Mitotic Cells (%) [3]: 42% | Population Pyknosed Nuclei (%) [3]: 39% and 18% | Total Cell Count [3]: 120 and 190 | Population Apoptotic (%) [4]: 77% and 74% | Population Healthy Nuclei (%) [4]: 53% and 58% | Population Mitotic Cells (%) [4]: 22% | Population Pyknosed Nuclei (%) [4]: 26% and 19% | Total Cell Count [4]: 217 and 251 | Population Apoptotic (%) [5]: 75% and 82% | Population Healthy Nuclei (%) [5]: 62% | Population Mitotic Cells (%) [5]: 24% | Population Pyknosed Nuclei (%) [5]: 23% and 11% | Total Cell Count [5]: 123 and 198 | Population Apoptotic (%) [6]: 92% and 82% | Population Healthy Nuclei (%) [6]: 62% and 60% | Population Mitotic Cells (%) [6]: 7% | Population Pyknosed Nuclei (%) [6]: 15% and 14% | Total Cell Count [6]: 245 and 274

NC(=O)c1ccc(-c2nc(-c3ccc4c(c3)OCCO4)c(-c3ccccn3)[nH]2)cc1
Population Apoptotic (%) [1]: 31% and 28% | Population Fragmented Nuclei (%) [1]: 5% | Population Healthy Nuclei (%) [1]: 81% and 72% | Population Hoechst High Intensity Objects (%) [1]: 0% | Population Membrane Permeable-Phenotype (%) [1]: 8% and 4% | Population Mitochondria Different-Phenotype (%) [1]: 0% and 2% | Population Mitotic Cells (%) [1]: 68% and 71% | Population Normal (%) [1]: 100% | Population Pyknosed Nuclei (%) [1]: 13% and 22% | Population Tubulin-Different-Phenotype (%) [1]: 15% and 6% | Total Cell Count [1]: 265 and 208 | Population Apoptotic (%) [2]: 26% and 17% | Population Fragmented Nuclei (%) [2]: 10% and 18% | Population Healthy Nuclei (%) [2]: 57% and 67% | Population Hoechst High Intensity Objects (%) [2]: 0% | Population Membrane Permeable-Phenotype (%) [2]: 1% and 3% | Population Mitochondria Different-Phenotype (%) [2]: 0% and 1% | Population Mitotic Cells (%) [2]: 73% and 82% | Population Normal (%) [2]: 100% | Population Pyknosed Nuclei (%) [2]: 32% and 13% | Total Cell Count [2]: 187 and 209 | Population Apoptotic (%) [3]: 50% and 53% | Population Fragmented Nuclei (%) [3]: 9% and 11% | Population Healthy Nuclei (%) [3]: 83% and 67% | Population Hoechst High Intensity Objects (%) [3]: 0% | Population Membrane Permeable-Phenotype (%) [3]: 4% and 2% | Population Mitochondria Different-Phenotype (%) [3]: 0% | Population Mitotic Cells (%) [3]: 50% and 46% | Population Normal (%) [3]: 100% and 99% | Population Tubulin-Different-Phenotype (%) [3]: 12% and 5% | Total Cell Count [3]: 287 and 229 | Population Apoptotic (%) [4]: 37% and 14% | Population Fragmented Nuclei (%) [4]: 12% and 24% | Population Healthy Nuclei (%) [4]: 70% and 69% | Population Hoechst High Intensity Objects (%) [4]: 0% | Population Membrane Permeable-Phenotype (%) [4]: 2% | Population Mitochondria Different-Phenotype (%) [4]: 1% | Population Mitotic Cells (%) [4]: 62% and 85% | Population Normal (%) [4]: 99% and 100% | Population Pyknosed Nuclei (%) [4]: 16% and 6% | Population Tubulin-Different-Phenotype (%) [4]: 10% and 5% | Total Cell Count [4]: 209 and 225 | Population Apoptotic (%) [5]: 56% and 77% | Population Fragmented Nuclei (%) [5]: 12% and 14% | Population Healthy Nuclei (%) [5]: 82% and 73% | Population Hoechst High Intensity Objects (%) [5]: 0% | Population Membrane Permeable-Phenotype (%) [5]: 4% | Population Mitochondria Different-Phenotype (%) [5]: 0% | Population Mitotic Cells (%) [5]: 43% and 22% | Population Normal (%) [5]: 100% and 99% | Population Pyknosed Nuclei (%) [5]: 5% and 12% | Population Tubulin-Different-Phenotype (%) [5]: 5% and 4% | Total Cell Count [5]: 309 and 221 | Population Apoptotic (%) [6]: 33% and 40% | Population Fragmented Nuclei (%) [6]: 16% and 24% | Population Healthy Nuclei (%) [6]: 76% and 73% | Population Hoechst High Intensity Objects (%) [6]: 0% | Population Membrane Permeable-Phenotype (%) [6]: 0% and 2% | Population Mitochondria Different-Phenotype (%) [6]: 0% and 1% | Population Mitotic Cells (%) [6]: 66% and 60% | Population Normal (%) [6]: 100% | Population Pyknosed Nuclei (%) [6]: 6% and 2% | Population Tubulin-Different-Phenotype (%) [6]: 11% and 7% | Total Cell Count [6]: 216 and 234
